Peptide text beside a SMILES is read from it. * marks the point of attachment. Propionyl = CCC(=O)*

Usually EC50 stands for the concentration giving half of the maximal effect. Usually IC50 stands for the midpoint of a concentration-inhibition curve. The low end stands for greater potency, the high end for weaker potency.

The target in assay [1] is T1, human NMUR2 (Homo sapiens, UniProt Q9GZQ4). In words: Functional in vitro FLIPR calcium mobilization assay. It counts as cell-based. The note with it: SD. The gist of the method:
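Recombinant Chem-1 cells overexpressing full-length human NMUR2, grown in DMEM/10% FBS with selection, seeded at 5×10^5 cells/mL 16 h before assay. Loaded with Calcium 6 dye plus 2 mM probenecid for 60 min at 37 °C. Fractions given as 12-point 1:3 dilutions in HBSS/20 mM Hepes/0.1% BSA, final 1.1 μM–[…]. Read by FLIPR at 0.5 Hz as peak minus baseline fluorescence; Hill fit, mean ± standard deviation of two experiments.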
For orientation: Calcium flux is commonly read through the fluorescence of an indicator in the cells.

Assay [2] has as its target T1, human NMUR2. In words: Competitive radioligand binding assay with [^125I]NMU-8.

T1 sequence (Q9GZQ4 whole entry): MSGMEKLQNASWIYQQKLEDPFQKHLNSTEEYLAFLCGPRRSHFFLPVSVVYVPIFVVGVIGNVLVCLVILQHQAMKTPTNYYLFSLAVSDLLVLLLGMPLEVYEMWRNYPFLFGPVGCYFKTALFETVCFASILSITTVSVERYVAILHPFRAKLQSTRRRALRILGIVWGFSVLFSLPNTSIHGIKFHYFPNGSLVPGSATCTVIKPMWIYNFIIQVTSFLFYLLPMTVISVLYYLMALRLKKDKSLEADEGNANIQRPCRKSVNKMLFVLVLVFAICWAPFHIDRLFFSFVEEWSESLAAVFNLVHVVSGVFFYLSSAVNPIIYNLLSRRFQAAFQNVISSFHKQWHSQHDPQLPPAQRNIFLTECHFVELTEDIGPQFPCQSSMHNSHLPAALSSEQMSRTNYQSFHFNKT

Regarding `CCC(=O)N[C@H](C(=O)N[C@@H](CC(C)C)C(=O)N[C@@H](CCC(N)=O)C(=O)N[C@@H](CCCNC(=N)N)C(=O)NCC(=O)N[C@@H](CO)C(=O)NCC(=O)N[C@H](C(=O)N[C@@H](C)C(=O)N[C@@H](C)C(=O)N[C@H](C(=O)N[C@@H](CC(=O)O)C(=O)N[C@@H](Cc1ccccc1)C(=O)N[C@H](C(=O)N[C@@H](CCCCN)C(=O)N[C@@H](CCCCN)C(=O)N[C@@H](CC(=O)O)C(=O)N[C@@H](Cc1c[nH]cn1)C(=O)N[C@H](C(=O)N[C@@H](C)C(=O)N[C@H](C(=O)N[C@@H](Cc1c[nH]c2ccccc12)C(=O)NCC(=O)N[C@@H](CCCNC(=N)N)C(=O)N1CCC[C@H]1C(=O)N[C@@H](Cc1ccccc1)C(=O)N[C@@H](Cc1ccccc1)C(=O)N[C@@H](CC(C)C)C(=O)N[C@@H](Cc1ccccc1)C(=O)N[C@@H](CCCNC(=N)N)C(=O)N1CCC[C@H]1C(=O)N[C@@H](CCCNC(=N)N)C(=O)N[C@@H](CC(N)=O)C(N)=O)[C@@H](C)O)[C@@H](C)O)[C@@H](C)O)C(C)C)[C@@H](C)O)[C@@H](C)CC` [fraction c] (Propionyl-ILQRGSGTAAVDFTKKDHTATWGRPFFLFRPRN-NH2), at human NMUR2 [1], the half-maximal effective concentration (EC50) is 1.02 nM. The compound further showed an IC50 at human NMUR2 [2] of 2.19 nM.

Source of the values: PMC9851027 (ACS Omega, 2023).
